GalR3 antagonist: human GalR3 antagonism | HEK293 GalR3-CNG cAMP membrane potential fluorescence; galR3 body fused to GalR1 C-terminus | inhibition, % at 3 µM | actives 0.44% (n = 360,000) | AID 651719;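 active means inhibition above the screen-wide average plus 3 SD, cut at about 13% in these data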;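 further: forskolin and galanin both at EC90 stimulate the cells; cAMP rise reported by CNG channel membrane potential dye signal; 0% = forskolin plus galanin with DMSO and 100% = forskolin alone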
CHO parental Ca: signal in parental CHO cells, OX1R antagonist counter-screen | inhibition, % at 5.6 µM | parental CHO-K1, ATP-induced calcium, Fluo-8 fluorescence | actives 0.63% (n = 330,000);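 active means inhibition above that plate's mean sample inhibition plus 3 SD, cut at about 26% in these data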;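 further: 0% = ATP-challenged DMSO wells and 100% = DMSO wells without ATP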
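Assay system – parental CHO cells · Reagent – ATP stimulus · Detection – intracellular calcium via Fluo-8 no-wash fluorescent dye · Evaluation – percent inhibition of ATP-evoked calcium rise, normalized to controls · Controls – ATP wells versus no-ATP DMSO wells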
OX1R antag-1: human HCRTR1 antagonism; O43613; CHO/OX1R cells, Fluo-8 calcium fluorescence, orexin A; inhibition, % at 5 µM; actives 0.43% (n = 330,000);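 active means inhibition above its plate's threshold, mean inhibition of all tested compounds on the plate plus 3 SD, cut at about 37% in these data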;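 further: 0% = orexin A challenge wells and 100% = SB-334867-A antagonist wells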
Target sequence (O43613 whole entry, looked up): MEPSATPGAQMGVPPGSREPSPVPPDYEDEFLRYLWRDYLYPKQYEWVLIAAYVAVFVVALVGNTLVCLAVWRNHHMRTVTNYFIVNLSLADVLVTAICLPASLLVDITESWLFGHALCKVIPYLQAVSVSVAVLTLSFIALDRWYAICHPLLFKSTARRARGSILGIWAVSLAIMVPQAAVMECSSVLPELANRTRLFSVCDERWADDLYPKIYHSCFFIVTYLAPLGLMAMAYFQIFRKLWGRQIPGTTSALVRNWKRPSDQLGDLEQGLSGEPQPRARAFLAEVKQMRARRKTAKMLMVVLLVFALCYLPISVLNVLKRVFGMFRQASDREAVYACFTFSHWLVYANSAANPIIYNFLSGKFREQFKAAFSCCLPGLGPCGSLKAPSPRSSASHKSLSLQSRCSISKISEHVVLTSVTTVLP
OX1R antag-2: OX1R (human) antagonism | O43613 | OX1R-expressing cells, FRET antagonist read-out | inhibition, % at 6.6 µM | actives 1.8% (n = 330,000); in the data active means inhibition mostly above about 38%, no sharp cut-off; inactive means mostly below about 40%;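 further: 0% = agonist challenge alone and 100% = reference antagonist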
GPR7 antag: blocks human GPR7 receptor signaling; GPR7-expressing cells, fluorescence antagonist assay; inhibition, % at 4.4 µM; actives 1.1% (n = 290,000); in the data active means inhibition above about 16%, passing the limit was not always enough;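 further: cells stimulated with the agonist NPW; 0% = agonist with vehicle and 100% = vehicle without agonist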
The depositor's hits bear a star; . = not tested or not shown. Rows were chosen to be rich in hits. Some 3.1% of all compounds tested hit in one or more screens of this group.

SMILES	GalR3 antagonist	CHO parental Ca	OX1R antag-1	OX1R antag-2	GPR7 antag
COc1ccc(/C=C2/SC(=S)N(CCCC(=O)Nc3ccc(O)cc3)C2=O)cc1OC	-2.1	-1.5	-11.3	53.8*	-25.0
COCc1[nH]nc2c1C(c1ccc3c(c1)OCO3)N(c1ccc(OC)cc1)C2=O (centres undefined)	-2.8	.	.	.	.
Cc1csc(NC(=O)CCc2c(C)nc3cc(-c4ccc(Cl)cc4)nn3c2C)n1	1.9	-4.5	-16.9	6.3	-1.2
COC(=O)c1ccc(/C(O)=C(\C#N)c2nc3ccccc3s2)cc1	-1.9	7.1	-10.9	50.3	-8.5
COc1ccc(Nc2n[nH]c(C)c2[N+](=O)[O-])cc1	-0.1	-8.8	-13.3	18.4	-1.9
c1ccc(CNc2c(-c3cccc(SC4CCCCC4)c3)nc3ccccn23)cc1	-4.2	81.8*	73.4*	35.3	.
Cc1ccc(S(=O)(=O)N(C(=O)c2ccco2)c2cc3sc(=O)oc3c3ccccc23)cc1	-1.4	76.0*	61.5*	10.1	-0.2
O=C1NC[C@H](CC2CCCCC2)N(CCC23CC4CC(CC(C4)C2)C3)C1=O	-4.8	.	.	.	.
Cc1ccc(NS(=O)(=O)c2ccc(NC(=O)c3cccc(NC(=O)C(C)C)c3)cc2)cc1	-3.8	66.6*	81.7*	48.8	-0.2
NC(=O)CN1CCN(CCN2C(=O)c3cccc4cccc(c34)C2=O)CC1	-5.4	-4.7	-1.9	41.6*	-9.3
O=C(CCC(=O)c1ccc(F)cc1)Nc1cccc(Br)c1	-7.4	38.1*	5.5	-4.0	20.3
Cc1nn(-c2ccccc2)c2sc(C(=O)NNC(=O)COc3cccc4ccccc34)cc12	-4.8	-15.2	-28.9	10.8	19.6
O=S(=O)(NCc1ccccc1)c1ccc(-c2cnc(C3CC3)o2)cc1	-2.8	-11.3	-4.3	15.6	-2.4
CCOc1ccc(NC(=O)c2ccc(OCC3CCCO3)cc2)cc1S(=O)(=O)N(CC)CC (centres undefined)	-6.4	-22.3	-22.2	5.7	.
O=C(CNC(=O)c1cccs1)N=Nc1c(O)[nH]c2ccc([N+](=O)[O-])cc12	-2.1	-7.9	-10.0	40.8*	-10.0
C[C@H](CO)N1C[C@H](C)[C@@H](CN(C)S(=O)(=O)c2ccc(-n3cccn3)cc2)OCc2cn(nn2)CCCC1=O	-7.3	.	.	.	.
Cc1c(C(=O)N2CCCCC2)nn(-c2ccc(Cl)cc2)c(=O)c1C#N	-2.5	-20.1	-23.2	60.9*	-16.2
O=C(Nc1cc(Sc2ccccn2)cc([N+](=O)[O-])c1)c1cccc(Cl)c1	-6.4	-5.0	-0.9	37.3	4.8
CSc1ccc(CN2CCC(C)(Oc3ccc(C(C)=O)cc3)C2)cc1 (centres undefined)	-7.6	.	.	.	.
O=C(N[C@@H](Cc1cccnc1)C(=O)N1CCC[C@H]1C(=O)NCCc1ccccc1Cl)C1CC1	-7.2	.	.	.	.
COc1cc(C(O)c2nc(-c3cccc(C#N)c3)cs2)ccc1F (centres undefined)	-2.4	.	.	.	.
Cc1nc2c(ccc3nc(NC(=O)c4ccc5c(c4)OCCO5)sc32)s1	-9.8	-18.6	20.2	64.4*	-0.5
CC(C)CN(C(=O)CSc1nnc(-c2ccco2)o1)c1c(N)n(Cc2ccccc2)c(=O)[nH]c1=O	5.0	-20.8	0.5	67.8*	-7.5
CC(C)(C)OC(=O)N1CCC2CCN(S(C)(=O)=O)CC21 (centres undefined)	-2.6	.	.	.	.
CN(c1ccccc1)c1ccc(/C=C/[N+](=O)[O-])cc1	-4.6	62.9*	78.4*	55.2	11.6
SMILES	GalR3 antagonist	CHO parental Ca	OX1R antag-1	OX1R antag-2	GPR7 antag
CN(C)c1ccc(S(=O)(=O)N2CCCCC2)cc1NC(=O)COc1ccccc1F	-5.2	71.2*	10.3	6.8	-15.7
COc1ccc2c(C)cc(SCC(=O)NC3CCCC3)nc2c1	3.9	-8.2	-8.8	3.9	.
COc1cccc(/C=C2/SC(=S)N(CCCC(=O)Nc3ccc(O)cc3)C2=O)c1	-0.3	-9.5	10.5	73.0*	-18.7
O=C1c2ccccc2S(=O)(=O)c2cc(C(=O)N3CCC(O)CC3)ccc21	-2.1	0.6	-3.4	75.4*	.
CCNc1nc(Oc2ccc(C(=O)OC)cc2)nc(N(C)C)n1	-3.0	-15.9	-0.5	17.9	-4.8
CCOC(=O)C1=C(C(=O)OCC)C2N(Cc3ccc(Br)cc3)c3ccccc3[C@@]23C[C@@H](C(=O)OC)N(S(=O)(=O)c2ccc(F)cc2)C3=N1 (some centres undefined)	-4.3	.	.	.	.
CCCCNc1nc2c(c(=O)n(C)c(=O)n2C)n1CCC	1.1	-2.9	-24.8	14.9	.
S=C1NCCOc2ccccc21	-6.0	.	.	.	.
COC(=O)CSc1nc(-c2cccs2)ccc1C#N	-6.0	-20.8	16.8	68.3*	-4.9
O=C(Nc1ccc2c(c1)OCCO2)C(=O)c1c[nH]c2ccccc12	-4.3	3.9	19.9	49.9*	13.1
Cc1cc(C(O)c2ncc(-c3ccc(Oc4ccccc4)cc3)[nH]2)ccc1F (centres undefined)	-6.3	.	.	.	.
CCOC(=O)C1(CC2CCCCO2)CCN(Cc2nccn2-c2cccc(C)c2)CC1 (centres undefined)	-5.7	-14.3	-25.4	16.1	19.4*
CCCC(=O)Nc1cccc(NC(=O)c2ccc([N+](=O)[O-])cc2Cl)c1	-3.0	-8.0	-23.4	62.3*	-9.8
CC(C)(C)NC(=O)COC(=O)CNC(=O)c1cc(Cl)cc([N+](=O)[O-])c1	-5.9	-4.7	-5.7	44.1	-8.9
NC(=O)c1ccc(SCC(=O)OCC(=O)N2CCCCC2)c([N+](=O)[O-])c1	-4.2	21.7	-3.0	63.4*	.
Cc1cccn2c(=O)c3cc(C(=O)NCc4cccnc4)c(=N)n(CC4CCCO4)c3nc12 (centres undefined)	-5.2	-2.9	-19.0	69.6*	-5.5
O=C(Cn1cc(COc2ccc(-n3cccc3)cc2)nn1)NS(=O)(=O)c1ccccc1C(F)(F)F	-3.5	.	.	.	.
NCCCC(C(=O)O)N(C(=O)OCc1ccccc1)C(=O)OCc1ccccc1 (centres undefined)	-5.7	.	.	.	.
Cc1csc(NC(=O)c2ccc3ccccc3n2)n1	-10.0	-14.2	-27.7	17.8	-12.6
CC(C)N(Cc1ccccc1)C(=O)CN1c2cccc3cccc(c23)S1(=O)=O	-7.5	-27.2	-5.8	38.9*	.
COC(=O)c1ccc(Oc2nc(Nc3ccc(C)c(C)c3)nc(N(C)C)n2)cc1	-3.8	-34.5	-50.6	38.5*	0.6
COC(=O)c1cccc(OCCCN2CCC(C(O)(c3ccccc3)c3ccccc3)CC2)c1	-9.7	.	.	.	.
CCc1nc(NCC2CC2)c2nnn(Cc3ccccc3)c2n1	-4.8	.	.	.	.
CC(=O)c1c(C)[nH]c(C(=O)CSc2ccc(F)cc2)c1C	-5.8	33.1*	13.6	17.8	-9.7
O=C1NC(Cc2ccccc2)c2nc3cc(F)ccc3c(=O)n2-c2ncccc21 (centres undefined)	-8.5	.	.	.	.
C[N+]1(CC(=O)NNc2c3ccccc3nc3ccccc23)CCOCC1	6.4	-4.2	-7.5	44.2*	-12.0
Cc1ccccc1NC1=C/C(=N\S(=O)(=O)c2ccc(C(=O)O)cc2)c2ccccc2C1=O	-6.4	1.7	-14.7	59.3*	-14.3
O=C(NNC(=O)c1cc2ccccc2oc1=O)c1ccccc1[N+](=O)[O-]	-2.5	-4.2	-11.3	76.5*	-7.6
Cc1ccc(S(=O)(=O)NC(=O)Nc2ccc(N(C)C)cc2)cc1	1.8	-6.1	-16.0	51.4*	-4.0
